{"source": "paper PMC3963460", "about": "(Synthesis, 2013)", "target": "PKC rat-brain isozyme mixture", "experiment": "Protein kinase C isozyme mixture competitive binding assay with", "conditions": "read-out: Kd of (^3H)PDBu; measured under these assay conditions", "in_short": "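Rat-brain PKC isozyme mixture in Tris-HCl pH 7.4 buffer with KCl, CaCl2 and BSA, plus phosphatidylserine vesicles; (3H)PDBu added in DMSO. Triplicate vials incubated at 37 °C for 90 min, then 15 min on ice. Nonspecific binding from an unlabelled analogue at 5 μM assay concentration. Filtered through poly(ethyleneamine)-soaked filters, washed with ice-cold 20 mM Tris pH 7.4, scintillation-counted.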", "data": [{"smiles": "CCCC(=O)OC1C(C)C2(O)C(C=C(CO)CC3(O)C(=O)C(C)=CC32)C2C(C)(C)C12OC(=O)CCC", "note": "(stereo not shown) [(^3H)PDBu, (^3H)phorbol dibutyrate]", "values": [{"measurement": "Kd", "result": 1.55, "unit": "nM"}]}]}
